Measurements taken from ChEMBL document CHEMBL3414437, “Synthesis of CDDO-amino acid-nitric oxide donor trihybrids as potential antitumor agents against both drug-sensitive and drug-resistant colon cancer” (J Med Chem, 2015).

Experiments:
[1] = tested on: HCT-8; test: Induction of apoptosis in human HCT8 cells assessed as necrotic cells level at 0.25 uM incubated for 24 hrs by FITC-Annexin-V and propidium iodide staining based flow cytometry (reference value: 2.58%); type: functional
[2] = tested on: HCT-8; test: Induction of apoptosis in human HCT8 cells assessed as early apoptotic cells level at 1 uM incubated for 24 hrs by FITC-Annexin-V and propidium iodide staining based flow cytometry (reference value: 1.21%); type: functional
[3] = tested on: HCT-8; test: Induction of apoptosis in human HCT8 cells assessed as late apoptotic cells level at 1 uM incubated for 24 hrs by FITC-Annexin-V and propidium iodide staining based flow cytometry (reference value: 4.23%); type: functional
[4] = tested on: HCT-8; test: Induction of apoptosis in FU-resistant human HCT8 cells assessed as late apoptotic cells level at 0.5 uM incubated for 24 hrs by FITC-Annexin-V and propidium iodide staining based flow cytometry (reference value: 0.95%); type: functional
[5] = tested on: HCT-8; test: Induction of apoptosis in human HCT8 cells assessed as necrotic cells level at 1 uM incubated for 24 hrs by FITC-Annexin-V and propidium iodide staining based flow cytometry (reference value: 2.58%); type: functional
[6] = tested on: HCT-8; test: Induction of apoptosis in FU-resistant human HCT8 cells assessed as late apoptotic cells level at 1 uM incubated for 24 hrs by FITC-Annexin-V and propidium iodide staining based flow cytometry (reference value: 0.95%); type: functional
[7] = Antiproliferative activity against 5-FU resistant human HCT8 cells assessed as inhibition of cell proliferation after 72 hrs by MTT assay; type: functional, cell-based; conditions: HCT-8, 72 h
Summary of the method: (§1)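 Cells (1.0 × 10^4/well) grown overnight in DMEM with 10% FBS. Treated in triplicate with eight concentrations ([…]) of compound from DMSO stock, final DMSO <0.4%, for 72 h. MTT added for the last 4 h, formazan dissolved in DMSO, read at 570 nm. Inhibition = (Acontrol−Atreated)/Acontrol. IC50 given as mean ± SD of three independent experiments.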

[8] = tested on: HCT-8; test: Induction of apoptosis in FU-resistant human HCT8 cells assessed as viable cells level at 0.5 uM incubated for 24 hrs by FITC-Annexin-V and propidium iodide staining based flow cytometry (reference value: 90%); type: functional
[9] = tested on: HCT-8; test: Induction of apoptosis in FU-resistant human HCT8 cells assessed as viable cells level at 1 uM incubated for 24 hrs by FITC-Annexin-V and propidium iodide staining based flow cytometry (reference value: 90%); type: functional
[10] = Antiproliferative activity against human CCD-841-CoN cells assessed as inhibition of cell proliferation after 72 hrs by MTT assay; type: cell-based; summary of the method: as §1
[11] = tested on: HCT-8; test: Induction of apoptosis in human HCT8 cells assessed as viable cells level at 0.5 uM incubated for 24 hrs by FITC-Annexin-V and propidium iodide staining based flow cytometry (reference value: 92%); type: functional
[12] = tested on: HCT-8; test: Induction of apoptosis in FU-resistant human HCT8 cells assessed as necrotic cells level at 0.5 uM incubated for 24 hrs by FITC-Annexin-V and propidium iodide staining based flow cytometry (reference value: 0.958%); type: functional
[13] = tested on: HCT-8; test: Induction of apoptosis in FU-resistant human HCT8 cells assessed as early apoptotic cells level at 0.25 uM incubated for 24 hrs by FITC-Annexin-V and propidium iodide staining based flow cytometry (reference value: 2.07%); type: functional
[14] = Antiproliferative activity against human HCT8 cells assessed as inhibition of cell proliferation after 72 hrs by MTT assay; type: functional, cell-based; conditions: HCT-8, 72 h; summary of the method: as §1
[15] = tested on: HCT-8; test: Induction of apoptosis in human HCT8 cells assessed as viable cells level at 1 uM incubated for 24 hrs by FITC-Annexin-V and propidium iodide staining based flow cytometry (reference value: 92%); type: functional
[16] = tested on: HCT-8; test: Induction of apoptosis in human HCT8 cells assessed as necrotic cells level at 0.5 uM incubated for 24 hrs by FITC-Annexin-V and propidium iodide staining based flow cytometry (reference value: 2.58%); type: functional
[17] = tested on: HCT-8; test: Induction of apoptosis in human HCT8 cells assessed as late apoptotic cells level at 0.5 uM incubated for 24 hrs by FITC-Annexin-V and propidium iodide staining based flow cytometry (reference value: 4.23%); type: functional
[18] = tested on: HCT-8; test: Induction of apoptosis in FU-resistant human HCT8 cells assessed as late apoptotic cells level at 0.25 uM incubated for 24 hrs by FITC-Annexin-V and propidium iodide staining based flow cytometry (reference value: 0.95%); type: functional
[19] = tested on: HCT-8; test: Induction of apoptosis in FU-resistant human HCT8 cells assessed as necrotic cells level at 1 uM incubated for 24 hrs by FITC-Annexin-V and propidium iodide staining based flow cytometry (reference value: 0.958%); type: functional
[20] = tested on: HCT-8; test: Induction of apoptosis in FU-resistant human HCT8 cells assessed as early apoptotic cells level at 0.5 uM incubated for 24 hrs by FITC-Annexin-V and propidium iodide staining based flow cytometry (reference value: 2.07%); type: functional
[21] = tested on: HCT-8; test: Induction of apoptosis in human HCT8 cells assessed as early apoptotic cells level at 0.5 uM incubated for 24 hrs by FITC-Annexin-V and propidium iodide staining based flow cytometry (reference value: 1.21%); type: functional
[22] = tested on: HCT-8; test: Induction of apoptosis in human HCT8 cells assessed as late apoptotic cells level at 0.25 uM incubated for 24 hrs by FITC-Annexin-V and propidium iodide staining based flow cytometry (reference value: 4.23%); type: functional
[23] = tested on: HCT-8; test: Induction of apoptosis in human HCT8 cells assessed as viable cells level at 0.25 uM incubated for 24 hrs by FITC-Annexin-V and propidium iodide staining based flow cytometry (reference value: 92%); type: functional
[24] = tested on: HCT-8; test: Induction of apoptosis in FU-resistant human HCT8 cells assessed as necrotic cells level at 0.25 uM incubated for 24 hrs by FITC-Annexin-V and propidium iodide staining based flow cytometry (reference value: 0.958%); type: functional
[25] = tested on: HCT-8; test: Induction of apoptosis in FU-resistant human HCT8 cells assessed as early apoptotic cells level at 1 uM incubated for 24 hrs by FITC-Annexin-V and propidium iodide staining based flow cytometry (reference value: 2.07%); type: functional
[26] = tested on: HCT-8; test: Induction of apoptosis in human HCT8 cells assessed as early apoptotic cells level at 0.25 uM incubated for 24 hrs by FITC-Annexin-V and propidium iodide staining based flow cytometry (reference value: 1.21%); type: functional
[27] = tested on: Mus musculus; test: Toxicity in ICR mouse assessed as mouse mortality incidence at 0.60 x 10^3 to 2.38 x 10^3 umol/kg administered as single dose via oral gavage measured up to 14 days post treatment; type: organism-based; conditions: in vivo, 336 h
Summary of the method: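 Adult ICR mice of either sex were randomised and given a single oral gavage dose of 500, 1000, 1500 or 2000 mg/kg in cremophor-EL/DMSO/PBS (1:1:8). Survival, behaviour, water and food intake, body weight and activity were monitored for up to 14 days. Body weights were taken on days 0, 7 and 14.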

[28] = tested on: HCT-8; test: Induction of apoptosis in FU-resistant human HCT8 cells assessed as viable cells level at 0.25 uM incubated for 24 hrs by FITC-Annexin-V and propidium iodide staining based flow cytometry (reference value: 90%); type: functional

| SMILES | Activity [1] | Activity [2] | Activity [3] | Activity [4] | Activity [5] | Activity [6] | IC50 [7] | Activity [8] | Activity [9] | IC50 [10] | Activity [11] | Activity [12] | Activity [13] | IC50 [14] | Activity [15] | Activity [16] | Activity [17] | Activity [18] | Activity [19] | Activity [20] | further results |
| --- | --- | --- | --- | --- | --- | --- | --- | --- | --- | --- | --- | --- | --- | --- | --- | --- | --- | --- | --- | --- | --- |
| CC1(C)CC[C@]2(C(=O)NCC(=O)OCC#CCOc3no[n+]([O-])c3S(=O)(=O)c3ccccc3)CC[C@]3(C)[C@H](C(=O)C=C4[C@@]5(C)C=C(C#N)C(=O)C(C)(C)[C@@H]5CC[C@]43C)[C@@H]2C1 | 2.31% | 9.51% | 39% | 34.6% | 3.58% | 44.9% | 232 nM | 49.8% | 34.3% | 1280 nM | 62.8% | 7.65% | 5.44% | 294 nM | 67.1% | 4.1% | 24.7% | 21.4% | 7.36% | 7.59% | Activity [21]: 5.34%; Activity [22]: 10.3%; Activity [23]: 74%; Activity [24]: 2.53%; Activity [25]: 13.5%; Activity [26]: 3.92%; Activity [27]: Non-toxic; Activity [28]: 70.8% |
| COC(=O)[C@]12CCC(C)(C)C[C@H]1[C@H]1C(=O)C=C3[C@@]4(C)C=C(C#N)C(=O)C(C)(C)[C@@H]4CC[C@@]3(C)[C@]1(C)CC2 [BARDOXOLONE METHYL] | 2.13% | 9.42% | 29.8% | 28.1% | 3.31% | 36% | 363 nM | 64.2% | 51.2% | 316 nM | 65.1% | 1.73% | 5.15% | 399 nM | 57.5% | 3.18% | 18.7% | 20.5% | 1.52% | 6.01% | Activity [21]: 6.8%; Activity [22]: 14%; Activity [23]: 79.5%; Activity [24]: 3.2%; Activity [25]: 10.9%; Activity [26]: 3.78%; Activity [28]: 71.1% |
